From PubChem BioAssay
ROMK mod: human ROMK K+ channel modulation, primary screen; P48048; Tet-inducible ROMK, thallium flux fluorescence; actives lie on both sides; B-score at 10 µM; hit rate 2% among 130,000;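 active means signal ratio slope over the read window, or its plate-corrected B-score, at least 3 SD from the plate mean, either direction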;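 further: B-score of the F/F0 ratio slope over 7 to 12 s after thallium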
PKD1 kinase inh: blocks activity of human protein kinase D1; Q15139; PKD1 kinase fluorescence polarization assay; inhibition, % (no concentration beside the values); hit rate 0.056% among 200,000; in the data active means inhibition above about 50%
Target sequence (Q15139 whole entry, looked up): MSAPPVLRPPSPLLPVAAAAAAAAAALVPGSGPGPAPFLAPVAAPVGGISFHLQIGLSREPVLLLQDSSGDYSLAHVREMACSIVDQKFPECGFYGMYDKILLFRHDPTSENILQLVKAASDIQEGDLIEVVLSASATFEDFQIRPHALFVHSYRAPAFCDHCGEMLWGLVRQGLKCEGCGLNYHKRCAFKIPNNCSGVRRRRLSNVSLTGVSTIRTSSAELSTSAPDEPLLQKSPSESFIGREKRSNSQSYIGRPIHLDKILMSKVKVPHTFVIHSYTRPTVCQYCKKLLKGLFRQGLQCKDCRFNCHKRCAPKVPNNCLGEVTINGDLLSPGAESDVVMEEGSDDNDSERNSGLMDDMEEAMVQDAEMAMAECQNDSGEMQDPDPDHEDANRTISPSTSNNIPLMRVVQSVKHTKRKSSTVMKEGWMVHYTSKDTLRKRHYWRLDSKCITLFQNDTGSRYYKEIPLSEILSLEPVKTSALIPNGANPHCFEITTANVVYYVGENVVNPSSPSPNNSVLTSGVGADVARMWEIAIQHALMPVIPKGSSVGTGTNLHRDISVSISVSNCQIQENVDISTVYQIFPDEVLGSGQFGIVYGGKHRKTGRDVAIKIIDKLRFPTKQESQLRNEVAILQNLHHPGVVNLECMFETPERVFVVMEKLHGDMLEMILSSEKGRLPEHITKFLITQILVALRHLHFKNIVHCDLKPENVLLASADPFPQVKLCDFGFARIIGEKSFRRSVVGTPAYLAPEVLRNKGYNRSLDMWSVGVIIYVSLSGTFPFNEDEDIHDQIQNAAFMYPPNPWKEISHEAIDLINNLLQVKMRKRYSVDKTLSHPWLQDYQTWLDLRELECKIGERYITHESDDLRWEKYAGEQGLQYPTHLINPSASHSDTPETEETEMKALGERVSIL
Rad51 HR inh: Rad51 (human) homologous recombination inhibition. hit rate 0.085% among 200,000. inhibition, % at 10 µM. hRad51 DNA strand exchange, fluorescence dequenching. AID 1385;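 active means inhibition above 40% at the single screening dose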
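Assay system: Human Rad51 nucleoprotein filaments preassembled on unlabelled ssDNA | Reagent: Donor/quencher-labelled 47-bp dsDNA substrate | Doses: One concentration, 10 µM final | Times: 37 °C 15-min filament assembly, 30-min compound preincubation, 15-min exchange | Technique: Fluorescein emission 520 nm, excitation 485 nm | Benchmarks: Plate control and blank wells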
Cl transport mod: modulates chloride dependent transport by human KCC2. Q9H2X9. KCC2 cells, thallium flux FluoZin-2 fluorescence. B-score of Tl+ flux slope (higher = more flux/activation; lower = inhibition) at 10 µM. hit rate 2.2% among 190,000. AID 1456;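 active means thallium flux slope and its plate-corrected score both differing from the plate sample mean at a set confidence after two filtering rounds, in either direction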;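 further: slope of fluorescence scaled to starting intensity during 10 to 20 s after thallium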
KCC2 sec1: confirmation of human KCC2 transport modulators | shares compounds with Cl transport mod | HEK293-KCC2, thallium flux, FluoZin2 fluorescence; stronger effect = higher value | normalised thallium flux (F/F0 slope) at 10 µM | AID 1713 | hit rate 15% among 3,700;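 active means thallium flux slope above the same plate's solvent-only control mean plus 3 SD; inconclusive means the two replicate wells disagree; inactive means no significant difference from solvent-only control wells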
KCC2 bumet counter: bumetanide-insensitive thallium flux in KCC2 cells with ouabain, counter-screen. HEK293-KCC2 + bumetanide/ouabain, thallium flux FluoZin2; stronger effect = higher value. AID 1714. hit rate 49% among 3,700. normalized thallium flux at 10 µM. shares compounds with Cl transport mod;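 active means thallium entry rate above the same plate's blocked-transporter control wells by more than 3 SD; inconclusive means the two repeat wells disagree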;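 further: raw slope of fluorescence over initial fluorescence between 10 and 20 s after thallium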
KCC2 secondary2: confirmation of human KCC2 transport modulators | shares compounds with Cl transport mod | HEK293-KCC2, thallium flux FluoZin2 fluorescence; actives lie on both sides; F/F0 rise rate, 10–20 s post-thallium | normalized thallium flux at 10 µM | hit rate 23% among 3,700 | AID 1715;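 active means thallium flux slope more than 3 SD above or below the plate's solvent-only control mean, mostly below; inconclusive means the two repeat wells disagreed; inactive means no significant shift from solvent-only controls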
HEK counter1: counter-screen for KCC2 modulators: effect in parental HEK293 cells | shares compounds with Cl transport mod | hit rate 46% among 3,700 | AID 1716 | thallium flux FluoZin2, ouabain; baseline-ratio fluorescence slope, 10–20 s after thallium | thallium flux rate (normalised fluorescence) at 10 µM;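 active means thallium flux rate significantly above the same plate's solvent-only control wells, beyond their mean plus 3 SD; inconclusive means the two replicate wells gave conflicting results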
KCC2 retest ouab: modulates human KCC2 on retest with ouabain; raw Tl+ flux slope (below DMSO = inhibition, above = activation) at 10 µM; hit rate 48% among 3,700; AID 1717; shares compounds with Cl transport mod; HEK293-KCC2, thallium flux FluoZin2 fluorescence; bidirectional: low = inhibitor, high = activator;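 active means thallium flux slope beyond 3 SD from same-plate DMSO control mean in most replicates, usually higher, sometimes lower; inconclusive means repeat tests gave conflicting results; inactive means no significant difference from controls in most replicates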;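 further: slope of initial-normalized fluorescence between seconds 10 and 20 after thallium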
HEK counter2: counter-screen for KCC2 modulators: effect in parental HEK293 cells; shares compounds with Cl transport mod; thallium flux FluoZin-2 fluorescence slope; thallium flux slope at 10 µM; hit rate 33% among 3,700; AID 1718;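 active means thallium flux slope above the same plate's solvent-control mean plus 3 SD in both duplicate wells; inconclusive means duplicate wells that disagreed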;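 further: run without ouabain in cells lacking the KCC2 cotransporter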
Hits are given with their value. Compounds with a hit are over-represented: about 3% of the library has one in this group of screens.

`O=C(NCc1cccnc1)c1ccc(COc2ccc(Cl)cc2Cl)o1` gave ROMK mod inactive, PKD1 kinase inh inactive, Rad51 HR inh inactive, Cl transport mod -4.36, KCC2 sec1 inactive, KCC2 bumet counter inactive, KCC2 secondary2 0.0289, HEK counter1 inactive, KCC2 retest ouab 0.0146 and HEK counter2 inactive.
O=C(O)CN(C1CCCCC1)S(=O)(=O)c1ccc(F)cc1 was read as ROMK mod inactive, PKD1 kinase inh inactive, Rad51 HR inh inactive and Cl transport mod inactive.
Screening Cn1nnc(NCc2cc(Br)ccc2OCc2ccccc2F)n1 returned ROMK mod inactive, PKD1 kinase inh inactive, Cl transport mod -4.13, KCC2 sec1 inactive, KCC2 bumet counter 0.00308, KCC2 secondary2 0.0244, HEK counter1 0.00602, KCC2 retest ouab 0.0135 and HEK counter2 inactive.
`CCN(CC)c1ccc(NC(=O)COC(=O)COc2ccccc2[N+](=O)[O-])cc1` gave ROMK mod inactive, PKD1 kinase inh inactive, Rad51 HR inh inactive, Cl transport mod -6.82, KCC2 sec1 inactive, KCC2 bumet counter inactive, KCC2 secondary2 inactive, HEK counter1 inactive, KCC2 retest ouab inactive and HEK counter2 inactive.
O=C(COC(=O)c1ccc(Br)o1)Nc1cccc(S(=O)(=O)N2CCCCCC2)c1 was read as ROMK mod inactive, PKD1 kinase inh inactive, Rad51 HR inh inactive and Cl transport mod inactive.
`O=C(CS(=O)(=O)Cc1ccccc1)Nc1nc2c(s1)CCCC2` gave PKD1 kinase inh inactive, Rad51 HR inh inactive and Cl transport mod inactive.
`c1ccc2sc(NC3=NCN(CC4CCCO4)CN3)nc2c1` (stereo not drawn) gave ROMK mod inactive, PKD1 kinase inh inactive, Rad51 HR inh inactive and Cl transport mod inactive.
`CCCCOC(=O)n1c(=O)oc2ccccc21` gave PKD1 kinase inh inactive, Rad51 HR inh inactive, Cl transport mod -4.3, KCC2 sec1 0.012, KCC2 bumet counter inactive, KCC2 secondary2 inactive, HEK counter1 inactive, KCC2 retest ouab inactive and HEK counter2 inactive.
Cc1oc(-c2nc3ccccc3n2C)cc1C(=O)c1ccccc1 was read as PKD1 kinase inh inactive, Rad51 HR inh inactive, Cl transport mod -2.9, KCC2 sec1 inactive, KCC2 bumet counter inactive, KCC2 secondary2 inactive, HEK counter1 inactive, KCC2 retest ouab 0.014 and HEK counter2 inactive.
`COc1ccc(Cc2nnc(NC(=O)c3cccc(C)c3)s2)cc1` gave ROMK mod inactive, PKD1 kinase inh inactive, Rad51 HR inh inactive and Cl transport mod inactive.
Screening NC(=S)N=Nc1c(O)n(Cc2ccc(F)cc2)c2ccccc12 returned PKD1 kinase inh inactive, Rad51 HR inh inactive, Cl transport mod 4.74, KCC2 sec1 inconclusive, KCC2 bumet counter 0.0103, KCC2 secondary2 inactive, HEK counter1 0.0142, KCC2 retest ouab 0.0289 and HEK counter2 0.0123.
`Cc1ccc(C(=O)N/N=C\c2cccn2C)cn1` gave PKD1 kinase inh inactive, Rad51 HR inh inactive and Cl transport mod inactive.
COc1cc(NC(=O)CSc2nccc(=O)[nH]2)c(C)cc1[N+](=O)[O-] was read as ROMK mod inactive, PKD1 kinase inh inactive, Rad51 HR inh inactive, Cl transport mod -3.42, KCC2 sec1 inactive, KCC2 bumet counter inactive, KCC2 secondary2 inactive, HEK counter1 inactive, KCC2 retest ouab inactive and HEK counter2 inactive.
For CCOc1ccccc1NC(=O)Nc1ccc(Br)cc1C the results were ROMK mod inactive, PKD1 kinase inh inactive and Cl transport mod inactive.
Screening COc1cc(/C=N/NC(=S)Nc2cccc(S(=O)(=O)N(C)C)c2)ccc1O returned ROMK mod inactive, PKD1 kinase inh inactive, Cl transport mod -3.4, KCC2 sec1 inactive, KCC2 bumet counter inactive, KCC2 secondary2 inactive, HEK counter1 inactive, KCC2 retest ouab 0.016 and HEK counter2 inactive.
`CCOC(=O)C1=C(NC(=S)NC(=O)c2ccccc2)c2ccccc2CC1(C)CC` (stereo not drawn) gave ROMK mod inactive, PKD1 kinase inh inactive, Cl transport mod 5.6, KCC2 sec1 inconclusive, KCC2 bumet counter 0.033, KCC2 secondary2 inactive, HEK counter1 0.015, KCC2 retest ouab inconclusive and HEK counter2 inactive.
CCNC(=O)CC1C(=O)N(CC)C(=S)N1NC(=O)c1ccccc1 (stereo not drawn) was read as Rad51 HR inh inactive.
For C[C@H]1[C@H](C)CC[C@]2(C(=O)O)CC[C@]3(C)C(=CC[C@@H]4[C@@]5(C)CC[C@H](O)C(C)(C)[C@@H]5CC[C@]43C)[C@H]12 the results were Rad51 HR inh inactive and Cl transport mod inactive.
COc1ccc([N+](=O)[O-])cc1N(CC(=O)Nc1ccccc1C(=O)NC(C)C)S(C)(=O)=O was read as ROMK mod inactive, PKD1 kinase inh inactive, Rad51 HR inh inactive and Cl transport mod inactive.
For O=C1NC(=S)SC1=C1CCCC1 the results were PKD1 kinase inh inactive, Rad51 HR inh inactive, Cl transport mod 17.7, KCC2 sec1 inactive, KCC2 bumet counter 0.0283, KCC2 secondary2 0.0425, HEK counter1 0.0286, KCC2 retest ouab 0.0368 and HEK counter2 0.0319.
CCOC(=O)N1CCN(Cc2nc(N)nc(Nc3ccc(Oc4ccccc4)cc3)n2)CC1 was read as PKD1 kinase inh inactive, Rad51 HR inh inactive, Cl transport mod -4.1, KCC2 sec1 inactive, KCC2 bumet counter inactive, KCC2 secondary2 inactive, HEK counter1 inactive, KCC2 retest ouab inactive and HEK counter2 inactive.
Screening CCOc1ccc(C(Nc2cccnc2)c2cc(Cl)c3cccnc3c2O)cc1 (stereo not drawn) returned ROMK mod inactive, PKD1 kinase inh inactive, Rad51 HR inh inactive, Cl transport mod 5, KCC2 sec1 inactive, KCC2 bumet counter 0.014, KCC2 secondary2 inactive, HEK counter1 0.018, KCC2 retest ouab inconclusive and HEK counter2 inactive.
